ChEMBL document CHEMBL3792291, “Design, synthesis, biological evaluation and docking studies of novel 2-substituted-4-morpholino-7,8-dihydro-5H-thiopyrano[4,3-d]pyrimidine derivatives as dual PI3Kα/mTOR inhibitors” (Eur J Med Chem, 2016)

Columns and labels:
A549 = test: Cytotoxicity against human A549 cells assessed as reduction in cell viability after 72 hrs by MTT assay; format: functional, cell-based; settings: A549, 72 h
[1] = Cytotoxicity against human PC3 cells assessed as reduction in cell viability after 72 hrs by MTT assay; format: functional, cell-based; settings: PC-3, 72 h
Outline: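 Cells grown in MEM with 10% FBS. About 4×10³ cells per well, seeded and held 24 h at 37 °C in 5% CO₂. Compounds added at the indicated final concentrations for 72 h. MTT then given for 4 h at 37 °C and formazan dissolved in DMSO. Absorbance read at 492 nm with 630 nm as reference.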

MCF7 = test: Cytotoxicity against human MCF7 cells assessed as reduction in cell viability after 72 hrs by MTT assay; format: functional, cell-based; settings: MCF7, 72 h
[2] = target: Serine/threonine-protein kinase mTOR (Homo sapiens, UniProt P42345); test: Inhibition of mTOR (unknown origin) using ULight-4E-BP1 peptide substrate incubated for 1 hr by TR-FRET assay
[3] = target: Phosphatidylinositol 4,5-bisphosphate 3-kinase catalytic subunit alpha isoform (Homo sapiens, UniProt P42336); test: Inhibition of PI3Kalpha (unknown origin) using phosphatidylinositol as substrate incubated for 60 mins by Kinase-Glo luminescent kinase assay
Phosphatidylinositol 4,5-bisphosphate 3-kinase catalytic subunit alpha isoform, sequence (P42336 whole entry, canonical isoform): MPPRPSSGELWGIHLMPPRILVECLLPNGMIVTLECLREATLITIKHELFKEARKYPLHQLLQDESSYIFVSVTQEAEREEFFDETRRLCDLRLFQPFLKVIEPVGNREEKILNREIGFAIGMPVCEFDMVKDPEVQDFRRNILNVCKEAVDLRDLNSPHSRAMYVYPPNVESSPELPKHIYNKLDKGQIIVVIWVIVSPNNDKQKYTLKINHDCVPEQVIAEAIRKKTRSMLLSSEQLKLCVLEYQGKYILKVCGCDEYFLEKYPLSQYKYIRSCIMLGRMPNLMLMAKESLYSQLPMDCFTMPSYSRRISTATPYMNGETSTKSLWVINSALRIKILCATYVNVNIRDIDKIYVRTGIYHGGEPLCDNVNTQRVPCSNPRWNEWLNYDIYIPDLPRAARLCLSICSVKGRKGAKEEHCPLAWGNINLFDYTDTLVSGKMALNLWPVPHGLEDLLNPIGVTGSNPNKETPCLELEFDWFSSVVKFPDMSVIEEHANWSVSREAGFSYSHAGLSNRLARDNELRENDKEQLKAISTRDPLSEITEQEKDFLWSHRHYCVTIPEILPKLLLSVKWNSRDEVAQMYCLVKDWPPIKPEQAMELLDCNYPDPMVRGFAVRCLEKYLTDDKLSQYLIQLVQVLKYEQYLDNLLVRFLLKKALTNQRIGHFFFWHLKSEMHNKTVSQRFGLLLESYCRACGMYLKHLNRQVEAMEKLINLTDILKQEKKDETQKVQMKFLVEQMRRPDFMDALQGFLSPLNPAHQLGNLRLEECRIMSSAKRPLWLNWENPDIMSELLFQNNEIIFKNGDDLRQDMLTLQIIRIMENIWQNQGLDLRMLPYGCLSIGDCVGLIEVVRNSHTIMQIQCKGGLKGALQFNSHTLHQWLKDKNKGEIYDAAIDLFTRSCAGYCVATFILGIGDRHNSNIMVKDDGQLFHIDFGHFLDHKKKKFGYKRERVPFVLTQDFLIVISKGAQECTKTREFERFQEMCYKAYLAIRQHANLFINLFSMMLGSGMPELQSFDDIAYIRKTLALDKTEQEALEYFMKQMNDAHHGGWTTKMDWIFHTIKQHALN

[4] = target: Hepatocyte growth factor receptor (Homo sapiens, UniProt P08581)
Hepatocyte growth factor receptor, sequence (P08581 whole entry): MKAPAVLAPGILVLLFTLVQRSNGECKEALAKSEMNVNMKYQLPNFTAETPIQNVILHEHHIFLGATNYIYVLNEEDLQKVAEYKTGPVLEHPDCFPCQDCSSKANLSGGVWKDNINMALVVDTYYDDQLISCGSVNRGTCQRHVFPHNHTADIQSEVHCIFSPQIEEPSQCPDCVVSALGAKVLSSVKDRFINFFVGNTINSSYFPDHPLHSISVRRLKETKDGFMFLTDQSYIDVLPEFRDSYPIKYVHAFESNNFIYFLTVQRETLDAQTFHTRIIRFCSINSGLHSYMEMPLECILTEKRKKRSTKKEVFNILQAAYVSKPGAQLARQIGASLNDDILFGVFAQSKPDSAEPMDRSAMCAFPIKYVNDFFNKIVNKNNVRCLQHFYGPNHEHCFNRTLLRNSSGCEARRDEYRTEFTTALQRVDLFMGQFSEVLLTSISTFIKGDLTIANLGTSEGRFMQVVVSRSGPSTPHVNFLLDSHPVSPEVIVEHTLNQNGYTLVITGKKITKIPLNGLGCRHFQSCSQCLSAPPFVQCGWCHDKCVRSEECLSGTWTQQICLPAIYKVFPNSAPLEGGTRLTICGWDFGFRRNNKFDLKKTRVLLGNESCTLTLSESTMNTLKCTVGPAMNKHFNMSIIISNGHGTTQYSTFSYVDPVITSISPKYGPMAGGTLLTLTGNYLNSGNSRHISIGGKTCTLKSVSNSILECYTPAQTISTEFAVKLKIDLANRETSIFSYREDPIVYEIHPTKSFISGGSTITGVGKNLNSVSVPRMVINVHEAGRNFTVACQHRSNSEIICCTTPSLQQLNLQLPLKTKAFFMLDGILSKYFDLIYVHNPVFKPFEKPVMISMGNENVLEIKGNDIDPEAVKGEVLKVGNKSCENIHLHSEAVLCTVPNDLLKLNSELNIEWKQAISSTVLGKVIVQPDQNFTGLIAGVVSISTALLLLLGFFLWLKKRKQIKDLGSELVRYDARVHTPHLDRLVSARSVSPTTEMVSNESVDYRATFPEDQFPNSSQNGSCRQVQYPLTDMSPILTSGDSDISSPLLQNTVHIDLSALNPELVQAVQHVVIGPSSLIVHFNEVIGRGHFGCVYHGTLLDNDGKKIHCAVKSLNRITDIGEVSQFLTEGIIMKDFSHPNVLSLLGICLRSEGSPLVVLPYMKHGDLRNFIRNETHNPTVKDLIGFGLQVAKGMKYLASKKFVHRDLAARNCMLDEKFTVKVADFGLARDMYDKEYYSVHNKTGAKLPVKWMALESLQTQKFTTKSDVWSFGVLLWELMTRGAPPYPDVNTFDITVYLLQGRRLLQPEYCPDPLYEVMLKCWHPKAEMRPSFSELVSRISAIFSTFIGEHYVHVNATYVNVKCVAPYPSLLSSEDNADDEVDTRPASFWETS

Q: What does the source list for `O=C(Nc1ccc(-c2nc3c(c(N4CCOCC4)n2)CSCC3)cc1)NS(=O)(=O)c1ccc(Cl)cc1`?
A: IC50 (A549): > 50 µM; IC50 [1]: > 50 µM; IC50 (MCF7): > 50 µM

Q: With `O=C(Nc1ccc(-c2nc3c(c(N4CCOCC4)n2)CS(=O)(=O)CC3)cc1)NS(=O)(=O)c1ccc(Cl)cc1` as the molecule, how does the IC50 (A549) read?
A: The IC50 was greater than 50 µM.

Q: And the IC50 [1]?
A: The IC50 was greater than 50 µM.

Q: And the IC50 (MCF7)?
A: The IC50 was greater than 50 µM.

Q: With `O=C(Nc1ccccc1)N1CCN(c2nc3c(c(N4CCOCC4)n2)CSCC3)CC1` as the molecule, how does the IC50 (A549) read?
A: The IC50 was greater than 50 µM.

Q: What about the IC50 [1] of the same molecule?
A: Its IC50 is greater than 50 µM.

Q: And the IC50 (MCF7)?
A: Its IC50 is greater than 50 µM.

Q: For `O=C(Nc1ccc(-c2nc3c(c(N4CCOCC4)n2)CSCC3)cn1)NS(=O)(=O)c1cccs1`, which IC50 (A549) is on record?
A: The IC50 was 46.9 µM.

Q: And the IC50 [1]?
A: The IC50 was greater than 50 µM.

Q: And the IC50 (MCF7)?
A: Its IC50 is greater than 50 µM.

Q: Which results are given for `O=C(Nc1ccc(Cl)c(C(F)(F)F)c1)N1CCN(c2nc3c(c(N4CCOCC4)n2)CS(=O)(=O)CC3)CC1`?
A: IC50 [2]: 9.43 µM; IC50 [3]: 4.23 µM; IC50 (A549): 6.13 µM; IC50 [4]: > 10 µM; IC50 [1]: 28.7 µM; IC50 (MCF7): 5.94 µM

Q: For `O=C(Nc1ccc(Br)cc1)N1CCN(c2nc3c(c(N4CCOCC4)n2)CS(=O)(=O)CC3)CC1`, which IC50 (A549) is on record?
A: Its IC50 is 19 µM.

Q: What about the IC50 [1] of the same molecule?
A: The IC50 was greater than 50 µM.

Q: What about the IC50 (MCF7) of the same molecule?
A: The IC50 was 45.6 µM.

Q: Which IC50 (A549) does the source give for `O=C(Nc1ccccc1)Nc1ccc(-c2nc3c(c(N4CCOCC4)n2)CSCC3)cn1` here?
A: Its IC50 is 1.27 µM.

Q: What about the IC50 [1] of the same molecule?
A: The IC50 was greater than 50 µM.

Q: What about the IC50 (MCF7) of the same molecule?
A: Its IC50 is 46.6 µM.

Q: What does the source list for `O=C(Nc1ccc(F)c(Cl)c1)Nc1ccc(-c2nc3c(c(N4CCOCC4)n2)CSCC3)cn1`?
A: IC50 [2]: 0.86 µM; IC50 [3]: 0.69 µM; IC50 (A549): 6.07 µM; IC50 [4]: > 10 µM; IC50 [1]: 20.5 µM; IC50 (MCF7): 11.5 µM

Q: With `O=C(Nc1ccc(Br)cc1)N1CCN(c2nc3c(c(N4CCOCC4)n2)CSCC3)CC1` as the molecule, how does the IC50 (A549) read?
A: Its IC50 is 39.9 µM.

Q: And the IC50 [1]?
A: Its IC50 is greater than 50 µM.

Q: What about the IC50 (MCF7) of the same molecule?
A: The IC50 was 4.68 µM.

Q: For `O=C(Nc1ccc(F)c(Cl)c1)Nc1ccc(-c2nc3c(c(N4CCOCC4)n2)CS(=O)(=O)CC3)cn1`, which IC50 [2] is on record?
A: The IC50 was 0.94 µM.

Q: And the IC50 [3]?
A: Its IC50 is 6.72 µM.

Q: What about the IC50 (A549) of the same molecule?
A: Its IC50 is 0.52 µM.

Q: What about the IC50 [4] of the same molecule?
A: Its IC50 is greater than 10 µM.

Q: And the IC50 [1]?
A: The IC50 was 1.41 µM.

Q: And the IC50 (MCF7)?
A: The IC50 was 4.82 µM.

Q: Which results are given for `O=C(Nc1ccc(Cl)c(C(F)(F)F)c1)N1CCN(c2nc3c(c(N4CCOCC4)n2)CSCC3)CC1`?
A: IC50 [2]: 6.26 µM; IC50 [3]: > 10 µM; IC50 (A549): 3.83 µM; IC50 [4]: > 10 µM; IC50 [1]: 26.7 µM; IC50 (MCF7): 5.8 µM

Q: With `O=C(Nc1ccc(-c2nc3c(c(N4CCOCC4)n2)CSCC3)cn1)NS(=O)(=O)c1ccc(F)cc1` as the molecule, how does the IC50 (A549) read?
A: Its IC50 is 36.2 µM.

Q: And the IC50 [1]?
A: Its IC50 is greater than 50 µM.

Q: What about the IC50 (MCF7) of the same molecule?
A: The IC50 was greater than 50 µM.

Q: What does the source list for `O=C(Nc1ccc(Cl)c(C(F)(F)F)c1)Nc1ccc(-c2nc3c(c(N4CCOCC4)n2)CS(=O)(=O)CC3)cn1`?
A: IC50 (A549): > 50 µM; IC50 [1]: 32.2 µM; IC50 (MCF7): 4.67 µM

Q: Which IC50 (A549) does the source give for `O=C(Nc1ccc(-c2nc3c(c(N4CCOCC4)n2)CS(=O)(=O)CC3)cc1)NS(=O)(=O)c1ccc(F)cc1` here?
A: The IC50 was greater than 50 µM.

Q: And the IC50 [1]?
A: Its IC50 is greater than 50 µM.

Q: What about the IC50 (MCF7) of the same molecule?
A: Its IC50 is greater than 50 µM.

Q: With `O=C(Nc1ccc(-c2nc3c(c(N4CCOCC4)n2)CS(=O)(=O)CC3)cn1)NS(=O)(=O)c1ccc(Cl)cc1` as the molecule, how does the IC50 (A549) read?
A: The IC50 was greater than 50 µM.

Q: And the IC50 [1]?
A: Its IC50 is greater than 50 µM.

Q: And the IC50 (MCF7)?
A: The IC50 was greater than 50 µM.

Q: For `O=C(Nc1ccc(-c2nc3c(c(N4CCOCC4)n2)CSCC3)cc1)NS(=O)(=O)c1ccc(F)cc1`, which IC50 (A549) is on record?
A: The IC50 was greater than 50 µM.

Q: And the IC50 [1]?
A: The IC50 was greater than 50 µM.

Q: And the IC50 (MCF7)?
A: The IC50 was greater than 50 µM.

Q: Which IC50 (A549) does the source give for `O=C(Nc1ccc(-c2nc3c(c(N4CCOCC4)n2)CSCC3)cn1)NS(=O)(=O)c1ccc(Cl)cc1` here?
A: Its IC50 is greater than 50 µM.

Q: What about the IC50 [1] of the same molecule?
A: Its IC50 is greater than 50 µM.

Q: What about the IC50 (MCF7) of the same molecule?
A: The IC50 was greater than 50 µM.

Q: What does the source list for `O=C(Nc1ccc(-c2nc3c(c(N4CCOCC4)n2)CS(=O)(=O)CC3)cn1)NS(=O)(=O)c1ccc(F)cc1F`?
A: IC50 (A549): 22.7 µM; IC50 [1]: > 50 µM; IC50 (MCF7): 19.7 µM

Q: For `O=C(Nc1ccccc1)N1CCN(c2nc3c(c(N4CCOCC4)n2)CS(=O)(=O)CC3)CC1`, which IC50 (A549) is on record?
A: Its IC50 is greater than 50 µM.

Q: What about the IC50 [1] of the same molecule?
A: Its IC50 is greater than 50 µM.

Q: What about the IC50 (MCF7) of the same molecule?
A: Its IC50 is greater than 50 µM.

Q: Which results are given for `Cc1ccc(S(=O)(=O)NC(=O)Nc2ccc(-c3nc4c(c(N5CCOCC5)n3)CS(=O)(=O)CC4)cn2)cc1`?
A: IC50 (A549): 42.5 µM; IC50 [1]: > 50 µM; IC50 (MCF7): > 50 µM

Q: Which results are given for `CS(=O)(=O)N1CCN(Cc2cc3nc(-c4cccc5[nH]ncc45)nc(N4CCOCC4)c3s2)CC1` [PICTILISIB]?
A: IC50 (A549): 1.2 µM; IC50 [1]: 0.8 µM

Q: With `CNC(=O)c1cc(Oc2ccc(NC(=O)Nc3ccc(Cl)c(C(F)(F)F)c3)cc2)ccn1` [SORAFENIB] as the molecule, how does the IC50 [1] read?
A: The IC50 was 8.08 µM.
